How the values were obtained:
[1] = assay type: in vivo; details: Sprague–Dawley rats, oral 3 mg/kg
Summary of the method: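 Male Sprague–Dawley rats, three per group, were fasted 12 h, dosed orally at 3 mg/kg in 0.5% hydroxypropyl methylcellulose, and fed 4 h postdose. Heparinized orbital blood was taken from 0.08 to 48 h, including 6 h, and protein-precipitated with acetonitrile. Parent and phosphorylated drug were quantified by positive-ESI MRM LC-MS/MS on a C18 column with a formic acid water/methanol gradient.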

[2] = In vitro phosphorylation of compounds in rat whole blood; assay type: in vitro ADME; details: for Vmax (phosphorylation): 37 °C, 60 min, 1–100 μmol/L; for Km: read-out: Km (phosphorylation), 37 °C, 60 min, 1–100 μmol/L
Summary of the method: (§1)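 Test compound was spiked directly into fresh whole blood at eight levels from 1 to 100 and incubated at 37 °C for 60 min. Reactions were quenched with ice-cold acetonitrile, vortexed and centrifuged. The supernatant was analysed by LC-MS/MS for phosphate formation. Km and Vmax were obtained by nonlinear fitting to the Michaelis–Menten equation.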

[3] = In vitro phosphorylation of compounds in human whole blood; assay type: in vitro ADME; details: for Vmax (phosphorylation): 37 °C, 60 min, 1–100 μmol/L; for Km: read-out: Km (phosphorylation), 37 °C, 60 min, 1–100 μmol/L
Summary of the method: as §1

SMILES | phosphorylation level at 6 h after dosing [1] [%] | CLint (phosphorylation) [2] [µL/min] | Vmax (phosphorylation) [2] [pmol/min] | Km [2] [µM] | CLint (phosphorylation) [3] [µL/min] | Vmax (phosphorylation) [3] [pmol/min] | Km [3] [µM]
CCCCCCCCc1ccc(CC[C@@](C)(N)CO)cc1.Cl [Compound 21, (R)-2-Amino-2-methyl-4-(4-octylphenyl)butan-1-ol hydrochloride] | 95 | 1.545 | 221 ± 36.8 | 143 ± 25.4 | 0.295 | 3.36 ± 0.62 | 11.4 ± 1.9
CCCCCCCCc1ccc(CC[C@@H](N)CO)cc1.Cl [Compound 22, (R)-2-Amino-4-(4-octylphenyl)butan-1-ol hydrochloride] | 69 | 3.121 | 28.4 ± 4.5 | 9.1 ± 1.8 | 0.021 | 1.24 ± 0.31 | 58.2 ± 10.6
CCc1nc(-c2ccc(-c3ccc(CC[C@@](C)(N)CO)cc3)cc2)co1.Cl [Compound 23, (R)-2-Amino-4-(4′-(2-ethyloxazol-4-yl)-[1,1′-biphenyl]-4-yl)-2-methylbutan-1-ol hydrochloride] | 94 | 0.505 | 65.2 ± 8.2 | 129 ± 15.6 | 0.012 | 0.87 ± 0.09 | 65.5 ± 8.3
CCc1nc(-c2ccc(-c3ccc(CC[C@@H](N)CO)cc3)cc2)co1.Cl [Compound 24, (R)-2-Amino-4-(4′-(2-ethyloxazol-4-yl)-[1,1′-biphenyl]-4-yl)butan-1-ol hydrochloride] | 89 | 0.015 | 1.9 ± 0.3 | 128 ± 23.4 | 0.006 | 0.24 ± 0.05 | 40.2 ± 7.3
CCCCCCCCc1ccc(CCC(N)(CO)CO)cc1 [FTY720, fingolimod, reference compound] | 80 | 0.930 | 63.4 ± 10.2 | 68.2 ± 11.2 | 0.013 | 0.33 ± 0.05 | 25.7 ± 4.2

Reference: PMC7332640 (Acta Pharmaceutica Sinica. B, 2019)
